ChEMBL document CHEMBL3098122, “Synthesis, biological activity and structure-activity relationships of new benzoic acid-based protein tyrosine phosphatase inhibitors endowed with insulinomimetic effects in mouse C2C12 skeletal muscle cells” (Eur J Med Chem, 2014)
The source made the active and inactive calls. The calls are words filed in the database; no cut-off is given here.

Tests used:
[1] = molecular target: T1, Tyrosine-protein phosphatase non-receptor type 1 (Homo sapiens) (UniProt P18031); assay: Partial reversible inhibition of human recombinant PTP1B expressed in Escherichia coli TB1 using p-nitrophenylphosphate as substrate assessed as residual activity at 25 times IC50 after 1 hr measured after 400 fold dilution
T1 sequence (whole entry): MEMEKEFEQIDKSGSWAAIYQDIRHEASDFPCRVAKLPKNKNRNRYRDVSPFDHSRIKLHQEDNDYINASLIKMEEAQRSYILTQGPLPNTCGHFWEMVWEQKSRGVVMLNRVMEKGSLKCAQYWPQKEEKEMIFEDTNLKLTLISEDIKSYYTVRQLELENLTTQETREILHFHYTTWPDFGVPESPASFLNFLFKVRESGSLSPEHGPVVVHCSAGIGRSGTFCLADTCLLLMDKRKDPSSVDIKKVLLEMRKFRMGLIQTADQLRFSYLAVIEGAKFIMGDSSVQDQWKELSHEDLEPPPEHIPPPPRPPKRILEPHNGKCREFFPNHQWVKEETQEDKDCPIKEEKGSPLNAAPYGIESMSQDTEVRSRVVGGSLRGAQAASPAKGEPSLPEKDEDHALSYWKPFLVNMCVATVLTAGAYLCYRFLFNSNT
Summary of the method: (§1)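 Reversibility: PTP1B preincubated 1 h at 37 °C with at least 25-fold […], DMSO in controls; mixture then diluted 400-fold in assay buffer and residual activity measured on p-nitrophenylphosphate; three replicates, mean ± SE.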

[2] = molecular target: T2, Tyrosine-protein phosphatase non-receptor type 1 (Homo sapiens, UniProt P18031); assay: Inhibition of human recombinant PTP1B expressed in Escherichia coli TB1 using p-nitrophenylphosphate as substrate
T2 sequence (P18031 whole entry): T1 sequence (whole entry)

[3] = molecular target: T3, Low molecular weight phosphotyrosine protein phosphatase (Homo sapiens, UniProt P24666); assay: Inhibition of human recombinant LMW-PTP IF1 expressed in Escherichia coli TB1 using p-nitrophenylphosphate as substrate
T3 sequence (P24666 whole entry): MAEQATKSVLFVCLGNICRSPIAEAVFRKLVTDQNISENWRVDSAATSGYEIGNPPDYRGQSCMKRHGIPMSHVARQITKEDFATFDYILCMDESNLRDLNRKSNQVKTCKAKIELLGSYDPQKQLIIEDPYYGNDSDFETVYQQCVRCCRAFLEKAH

Homo sapiens [4] = species: Homo sapiens; assay: Selectivity ratio of IC50 for human recombinant LMW-PTP IF1 to IC50 for human recombinant PTP1B
Homo sapiens [5] = species: Homo sapiens; assay: Selectivity ratio of IC50 for human recombinant LMW-PTP IF2 to IC50 for human recombinant LMW-PTP IF1
[6] = molecular target: T2, Tyrosine-protein phosphatase non-receptor type 1; assay: Mixed type inhibition of human recombinant PTP1B expressed in Escherichia coli TB1 using p-nitrophenylphosphate as substrate by Double reciprocal plot analysis
Summary of the method: (§2)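 PTP1B (human, GST fusion from pGEX-2T in E. coli TB1, thrombin-cleaved, gel-filtered) assayed at 37 °C, pH 7.0 β,β-dimethylglutarate buffer with 1 mM EDTA and 5 mM DTT, p-nitrophenylphosphate at seven final concentrations (0.5–25 mM) with increasing inhibitor; KOH-stopped, A400. Inhibition type from double reciprocal plots; Ki from apparent Km vs inhibitor concentration; triplicate initial rates.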

[7] = molecular target: T3, Low molecular weight phosphotyrosine protein phosphatase; assay: Inhibition of human recombinant LMW-PTP IF2 expressed in Escherichia coli TB1 using p-nitrophenylphosphate as substrate
Homo sapiens [8] = species: Homo sapiens; assay: Selectivity ratio of IC50 for human recombinant LMW-PTP IF2 to IC50 for human recombinant PTP1B
[9] = Cytotoxicity against mouse C2C12 cells expressing PTP1B, TC-PTP, LMW-PTP and insulin receptor assessed as cell viability after 2 hrs by MTT assay; assay type: cell-based; set-up: concentration or dose not given beside the values; conditions: read-out: Activity
Summary of the method: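 C2C12 myoblasts differentiated 4 days in DMEM with 2% horse serum, serum-starved 20 h; myotubes then given MTT (0.5 mg/ml final) for 2 h at 37 °C, lysed in DMSO, formazan read at 570 nm; three replicates relative to control.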

[10] = molecular target: T4, Tyrosine-protein phosphatase non-receptor type 1 (Mus musculus) (UniProt P35821); assay: Inhibition of PTP1B in mouse C2C12 cells assessed as increase of insulin receptor beta phosphorylation at 25 uM after 90 mins; assay type: cell-based
T4 sequence (whole entry): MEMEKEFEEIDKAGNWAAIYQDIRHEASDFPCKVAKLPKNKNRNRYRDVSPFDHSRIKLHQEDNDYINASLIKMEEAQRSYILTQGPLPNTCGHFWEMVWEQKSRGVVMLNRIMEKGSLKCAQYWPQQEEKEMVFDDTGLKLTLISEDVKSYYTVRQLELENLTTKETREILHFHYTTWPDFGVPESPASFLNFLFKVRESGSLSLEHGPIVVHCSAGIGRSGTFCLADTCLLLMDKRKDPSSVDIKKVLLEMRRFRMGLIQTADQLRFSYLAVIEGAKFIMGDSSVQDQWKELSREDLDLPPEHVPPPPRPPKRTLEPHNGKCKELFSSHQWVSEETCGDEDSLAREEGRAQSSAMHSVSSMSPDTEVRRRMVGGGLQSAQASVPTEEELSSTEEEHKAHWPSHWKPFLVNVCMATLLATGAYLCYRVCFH
Summary of the method: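 Differentiated, 20 h serum-starved C2C12 myotubes exposed to 25 µM compound (DMSO 1.2% final) for 90 min at 37 °C, insulin 10 nM 30 min as positive control; lysates run on SDS-PAGE, Western blot for phospho-insulin receptor β with actin loading control, densitometry; three replicates, p<0.05 versus control.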

[11] = molecular target: T5, Tyrosine-protein phosphatase non-receptor type 2 (Homo sapiens, UniProt P17706); assay: Inhibition of TC-PTP (unknown origin) purchased from New England Biolabs using p-nitrophenylphosphate as substrate
T5 sequence (P17706 whole entry): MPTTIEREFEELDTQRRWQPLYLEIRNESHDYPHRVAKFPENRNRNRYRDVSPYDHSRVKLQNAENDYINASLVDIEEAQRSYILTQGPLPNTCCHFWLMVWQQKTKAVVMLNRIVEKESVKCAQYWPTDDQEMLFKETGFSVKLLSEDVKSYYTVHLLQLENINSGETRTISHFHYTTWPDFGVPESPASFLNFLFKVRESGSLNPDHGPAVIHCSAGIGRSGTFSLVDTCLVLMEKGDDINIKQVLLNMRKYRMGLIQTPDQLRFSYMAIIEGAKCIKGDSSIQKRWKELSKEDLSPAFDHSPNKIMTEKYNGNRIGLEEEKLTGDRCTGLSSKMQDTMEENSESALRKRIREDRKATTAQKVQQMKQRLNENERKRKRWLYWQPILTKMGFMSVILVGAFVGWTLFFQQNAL

[12] = molecular target: T1, Tyrosine-protein phosphatase non-receptor type 1 (Homo sapiens); assay: Reversible inhibition of human recombinant PTP1B expressed in Escherichia coli TB1 using p-nitrophenylphosphate as substrate assessed as residual activity at 25 times IC50 after 1 hr measured after 400 fold dilution; summary of the method: as §1
Homo sapiens [13] = species: Homo sapiens; assay: Selectivity ratio of IC50 for TC-PTP (unknown origin) to IC50 for human recombinant PTP1B
Summary of the method: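 Commercial T-cell PTP assayed on p-nitrophenylphosphate at 37 °C, pH 7.0 β,β-dimethylglutarate buffer with 1 mM EDTA and 5 mM DTT; stopped with 1 M KOH, absorbance at 400 nm; IC50 from ratio of activity with and without inhibitor versus inhibitor concentration. Ratio lines pair this with recombinant human PTP1B measured the same way.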

[14] = molecular target: T2, Tyrosine-protein phosphatase non-receptor type 1; assay: Competitive inhibition of human recombinant PTP1B expressed in Escherichia coli TB1 using p-nitrophenylphosphate as substrate by Double reciprocal plot analysis; summary of the method: as §2
[15] = molecular target: T4, Tyrosine-protein phosphatase non-receptor type 1 (Mus musculus); assay: Inhibition of PTP1B in mouse C2C12 cells assessed as increase of 2-deoxy-D-1,2-[3H]-glucose at 25 uM after 90 mins by beta-scintillation counting; assay type: cell-based
Summary of the method: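 Serum-starved differentiated C2C12 myotubes treated 90 min with 25 µM compound (1.2% DMSO) or 30 min with 10 nM insulin, then 0.1 µCi 2-deoxy-D-[1,2-3H]glucose in Ringer-Hepes for 15 min at 37 °C; cold PBS wash, 0.2 M NaOH lysis, scintillation counting normalized to Bradford protein; three replicates.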

Structure (SMILES) | Activity [1] [%] | IC50 [2] [µM] | IC50 [3] [µM] | Ratio IC50 (Homo sapiens [4]) | Ratio IC50 (Homo sapiens [5]) | Ki [6] [µM] | IC50 [7] [µM] | Ratio IC50 (Homo sapiens [8]) | inhibition [10] | IC50 [11] [µM] | Activity [12] [%] | Ratio IC50 (Homo sapiens [13]) | Ki [14] [µM] | inhibition [15] | viability at 2 h [9] [%]
O=C(O)c1ccc(CN2C(=O)/C(=C/c3ccc(OCCc4ccccc4)cc3)S/C2=N\c2ccccc2)cc1 | 50 | 1.5 | 4 | > 2 | > 2 | 0.5 | 8.9 | > 2 | Active | 0.7 | – | – | – | – | ≥ 80
COc1cc(/C=C2\S/C(=N\c3ccccc3)N(Cc3ccc(C(=O)O)cc3)C2=O)ccc1OCCc1ccccc1 | – | 2.8 | 10.7 | > 2 | > 2 | 1.5 | 19.7 | > 2 | Active | 3.4 | 80 | – | – | – | ≥ 80
O=C(O)c1ccc(CN2C(=O)S/C(=C\c3cccc(OCCc4ccccc4)c3)C2=O)cc1 | – | 9.5 | 20.1 | > 2 | > 2 | – | > 50 | > 2 | – | 7.3 | 80 | – | – | Active | 60
O=C(O)c1ccc(CN2C(=O)S/C(=C\c3ccc(OCc4ccccc4)c(F)c3)C2=O)cc1 | – | 7.5 | 34.3 | > 2 | > 2 | – | > 50 | > 2 | Active | 10.8 | 80 | – | – | – | ≥ 80
O=C(O)c1ccc(CN2C(=O)/C(=C/c3ccc(OCc4ccccc4)c(F)c3)S/C2=N\c2ccccc2)cc1 | 50 | 2.2 | 3.3 | > 2 | > 2 | – | 15.5 | > 2 | Active | 0.8 | – | – | – | Active | ≥ 80
COc1cc(/C=C2\S/C(=N\c3ccccc3)N(Cc3ccc(C(=O)O)cc3)C2=O)ccc1OCc1ccccc1 | – | 1.6 | 4.5 | > 2 | > 2 | – | 10 | > 2 | – | 5.1 | 80 | 2 | – | inactive | ≥ 80
O=C(O)c1ccc(CN2C(=O)/C(=C/c3cccc(OCCc4ccccc4)c3)S/C2=N\c2ccccc2)cc1 | 50 | 4.6 | 10.9 | > 2 | > 2 | – | 26.8 | > 2 | – | 1.9 | – | – | – | inactive | ≥ 80
COc1cc(/C=C2\SC(=O)N(Cc3ccc(C(=O)O)cc3)C2=O)ccc1OCc1ccccc1 | – | 4.6 | 10.3 | > 2 | > 2 | – | > 50 | > 2 | Active | 3.5 | 80 | – | – | – | ≥ 80

Second part, led by results:

Activity [1] [%] | IC50 [2] [µM] | IC50 [3] [µM] | Ratio IC50 (Homo sapiens [4]) | Ratio IC50 (Homo sapiens [5]) | Ki [6] [µM] | IC50 [7] [µM] | Ratio IC50 (Homo sapiens [8]) | inhibition [10] | IC50 [11] [µM] | Activity [12] [%] | Ratio IC50 (Homo sapiens [13]) | Ki [14] [µM] | inhibition [15] | Structure (SMILES) | viability at 2 h [9] [%]
– | 24.6 | > 50 | – | > 2 | – | > 50 | – | Active | 16.9 | 80 | – | – | – | COc1ccc(/C=C2\SC(=O)N(Cc3ccc(C(=O)O)cc3)C2=O)cc1OCCc1ccccc1 | ≥ 80
– | 2.6 | 20.1 | > 2 | > 2 | 2.3 | > 50 | > 2 | – | 5.9 | 80 | 2 | – | – | O=C(O)c1ccc(CN2C(=O)S/C(=C\c3ccc(OCCc4ccccc4)cc3)C2=O)cc1 | ≥ 80
– | 1.7 | 17.2 | > 2 | > 2 | – | > 50 | > 2 | Active | 4.3 | 80 | 2 | 1.5 | – | COc1ccc(/C=C2\S/C(=N\c3ccccc3)N(Cc3ccc(C(=O)O)cc3)C2=O)cc1OCCc1ccccc1 | ≥ 80
50 | 3.9 | 9.1 | > 2 | > 2 | – | > 50 | > 2 | – | 4 | – | – | – | – | COc1ccc(/C=C2\S/C(=N\c3ccccc3)N(Cc3ccc(C(=O)O)cc3)C2=O)cc1OCc1ccccc1 | ≥ 80
– | 4 | 22.3 | > 2 | > 2 | – | > 50 | > 2 | Active | 12.7 | 80 | 2 | – | – | COc1ccc(/C=C2\SC(=O)N(Cc3ccc(C(=O)O)cc3)C2=O)cc1OCc1ccccc1 | ≥ 80
